In ChEMBL document CHEMBL1131450, “Synthesis and antitumor evaluation of 2,5-disubstituted-indazolo[4, 3-gh]isoquinolin-6(2H)-ones (9-aza-anthrapyrazoles)” (J Med Chem, 1998):
Values after ≈ are worked out from the molar mass of the structure shown.

The compounds below were run on LoVo (assay: In vitro cytotoxicity on human colon adenocarcinoma (LoVo ) tumor cell line.).
Type: functional, cell-based

SMILES | IC50 [µg/mL]
CN(C)CCCn1nc2c3c(c(NCCN(C)C)ccc31)C(=O)c1ccncc1-2 | 0.24 (≈ 0.611 µM)
CN(C)CCCNc1ccc2c3c(nn2CCN(C)C)-c2cnccc2C(=O)c13 | 0.33 (≈ 0.841 µM)
CCN(CC)CCNc1ccc2c3c(nn2CCN(C)C)-c2cnccc2C(=O)c13 | 0.37 (≈ 0.91 µM)
O=C1c2ccncc2-c2nn(CCNCCO)c3ccc(NCCN(CCO)CCO)c1c23 | > 100
CNCCNc1ccc2c3c(nn2CCN(C)C)-c2cnccc2C(=O)c13 | 0.03 (≈ 0.0823 µM)
CN(C)CCn1nc2c3c(c(NCCCN)ccc31)C(=O)c1ccncc1-2 | 1.65 (≈ 4.53 µM)
CN(C)CCn1nc2c3c(c(NCCN4CCCCC4)ccc31)C(=O)c1ccncc1-2 | 0.35 (≈ 0.836 µM)
NCCn1nc2c3c(c(NCCNCCO)ccc31)C(=O)c1ccncc1-2 | 1.63 (≈ 4.45 µM)

These compounds were tested on MX1 (assay: In vivo antitumor activity was measured on MX-1 human mammary carcinoma cells. TWI%=tumor weight inhibition. Optimal dose 24 mg/kg/day.).
Type: functional

SMILES | TWI [%]
CN(C)CCCn1nc2c3c(c(NCCN(C)C)ccc31)C(=O)c1ccncc1-2 | 55
CN(C)CCn1nc2c3c(c(NCCN4CCCCC4)ccc31)C(=O)c1ccncc1-2 | 6

What follows are compounds tested on MX1 (assay: In vivo antitumor activity was measured on MX-1 human mammary carcinoma cells. TWI%=tumor weight inhibition. Optimal dose 27 mg/kg/day.).
Type: functional

SMILES | TWI [%]
NCCn1nc2c3c(c(NCCNCCO)ccc31)C(=O)c1ccncc1-2 | 62

The compounds below were run on MX1 (assay: In vivo antitumor activity was measured on MX-1 human mammary carcinoma cells. TWI%=tumor weight inhibition. Maximum tested dose 90 mg/kg/day.).
Type: functional

SMILES | TWI [%]
CN(C)CCCNc1ccc2c3c(nn2CCN(C)C)-c2cnccc2C(=O)c13 | 141

These compounds were tested on MX1 (assay: In vivo antitumor activity was measured on MX-1 human mammary carcinoma cells. TWI%=tumor weight inhibition. Optimal dose 1.3 mg/kg/day.).
Type: functional

SMILES | TWI [%]
CNCCNc1ccc2c3c(nn2CCN(C)C)-c2cnccc2C(=O)c13 | 68

The compounds below were run on MX1 (assay: In vivo antitumor activity was measured on MX-1 human mammary carcinoma cells. TWI%=tumor weight inhibition. Optimal dose 130 mg/kg/day.).
Type: functional

SMILES | TWI [%]
O=C1c2ccncc2-c2nn(CCNCCO)c3ccc(NCCN(CCO)CCO)c1c23 | 45

These compounds were tested on MX1 (assay: In vivo antitumor activity was measured on MX-1 human mammary carcinoma cells. TWI%=tumor weight inhibition. Optimal dose 8 mg/kg/day.).
Type: functional

SMILES | TWI [%]
CN(C)CCn1nc2c3c(c(NCCCN)ccc31)C(=O)c1ccncc1-2 | 73

What follows are compounds tested on P388 (assay: In vivo antitumor activity was measured on systemic P388 murine leukemia cells. Maximum tested dose 3 mg/kg/day.).
Type: functional, Mus musculus
In short: (§1)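 CD2F1 male mice given 10⁶ P388 leukemia cells iv (day 0); drug given iv on days 1, 4 and 7. Survival expressed as T/C% = median survival time of treated / median survival of controls × 100, reported at optimal dose (mg/kg/day) or maximum tested dose.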

SMILES | T/C [%]
CN(C)CCn1nc2c3c(c(NCCN4CCCCC4)ccc31)C(=O)c1ccncc1-2 | 113

What follows are compounds tested on P388 (assay: In vivo antitumor activity was measured on systemic P388 murine leukemia cells. Maximum tested dose 40 mg/kg/day.).
Type: functional, Mus musculus
In short: as §1

SMILES | T/C [%]
CN(C)CCCNc1ccc2c3c(nn2CCN(C)C)-c2cnccc2C(=O)c13 | 138

The compounds below were run on P388 (assay: not given).
Type: functional, Mus musculus

SMILES | T/C [%]
CN(C)CCCn1nc2c3c(c(NCCN(C)C)ccc31)C(=O)c1ccncc1-2 | 270

What follows are compounds tested on P388 (assay: In vivo antitumor activity was measured on systemic P388 murine leukemia cells. Optimal dose 120 mg/kg/day.).
Type: functional, Mus musculus
In short: as §1

SMILES | T/C [%]
O=C1c2ccncc2-c2nn(CCNCCO)c3ccc(NCCN(CCO)CCO)c1c23 | 111

The compounds below were run on P388 (assay: In vivo antitumor activity was measured on systemic P388 murine leukemia cells. Optimal dose 13 mg/kg/day.).
Type: functional, Mus musculus
In short: as §1

SMILES | T/C [%]
CNCCNc1ccc2c3c(nn2CCN(C)C)-c2cnccc2C(=O)c13 | 262

The compounds below were run on P388 (assay: In vivo antitumor activity was measured on systemic P388 murine leukemia cells. Optimal dose 24 mg/kg/day.).
Type: functional, Mus musculus
In short: as §1

SMILES | T/C [%]
NCCn1nc2c3c(c(NCCNCCO)ccc31)C(=O)c1ccncc1-2 | 194

These compounds were tested on P388 (assay: In vivo antitumor activity was measured on systemic P388 murine leukemia cells. Optimal dose 4 mg/kg/day.).
Type: functional, Mus musculus
In short: as §1

SMILES | T/C [%]
CCN(CC)CCNc1ccc2c3c(nn2CCN(C)C)-c2cnccc2C(=O)c13 | 175

The compounds below were run on P388 (assay: In vivo antitumor activity was measured on systemic P388 murine leukemia cells. Toxic deaths observed at dose 18 mg/kg/day.).
Type: functional, Mus musculus

SMILES | T/C [%]
CN(C)CCn1nc2c3c(c(NCCCN)ccc31)C(=O)c1ccncc1-2 | 125

The compounds below were run on LoVo (assay: Resistance index measured as the ratio of IC50 of LoVo/Dx cell line to that of LoVo cell line.).
Type: functional, Homo sapiens

SMILES | RI
CN(C)CCCn1nc2c3c(c(NCCN(C)C)ccc31)C(=O)c1ccncc1-2 | 8.3
CN(C)CCCNc1ccc2c3c(nn2CCN(C)C)-c2cnccc2C(=O)c13 | 6.4
CCN(CC)CCNc1ccc2c3c(nn2CCN(C)C)-c2cnccc2C(=O)c13 | 2.2
CNCCNc1ccc2c3c(nn2CCN(C)C)-c2cnccc2C(=O)c13 | 126
CN(C)CCn1nc2c3c(c(NCCCN)ccc31)C(=O)c1ccncc1-2 | 7.6
CN(C)CCn1nc2c3c(c(NCCN4CCCCC4)ccc31)C(=O)c1ccncc1-2 | 1.1
NCCn1nc2c3c(c(NCCNCCO)ccc31)C(=O)c1ccncc1-2 | >61

The compounds below were run on MX1 (assay: In vivo antitumor activity was measured on MX-1 human mammary carcinoma cells. TWI%=tumor weight inhibition. Optimal dose 9 mg/kg/day.).
Type: functional

SMILES | TWI [%]
CCN(CC)CCNc1ccc2c3c(nn2CCN(C)C)-c2cnccc2C(=O)c13 | 35

What follows are compounds tested on LoVo/Dx (Homo sapiens) (assay: cells).

SMILES | IC50 [µg/mL]
CN(C)CCCn1nc2c3c(c(NCCN(C)C)ccc31)C(=O)c1ccncc1-2 | 2 (≈ 5.1 µM)
CN(C)CCCNc1ccc2c3c(nn2CCN(C)C)-c2cnccc2C(=O)c13 | 2.13 (≈ 5.43 µM)
CCN(CC)CCNc1ccc2c3c(nn2CCN(C)C)-c2cnccc2C(=O)c13 | 0.83 (≈ 2.04 µM)
O=C1c2ccncc2-c2nn(CCNCCO)c3ccc(NCCN(CCO)CCO)c1c23 | > 100
CNCCNc1ccc2c3c(nn2CCN(C)C)-c2cnccc2C(=O)c13 | 3.78 (≈ 10.4 µM)
CN(C)CCn1nc2c3c(c(NCCCN)ccc31)C(=O)c1ccncc1-2 | 12.5 (≈ 34.3 µM)
CN(C)CCn1nc2c3c(c(NCCN4CCCCC4)ccc31)C(=O)c1ccncc1-2 | 0.39 (≈ 0.932 µM)
NCCn1nc2c3c(c(NCCNCCO)ccc31)C(=O)c1ccncc1-2 | > 100
